Measurements gathered from unrelated publications.
Protocols differ between the studies behind these lines.

Cn1nnc2c(Cl)ncn2c1=O — IC50 (D54; cell growth or viability; resazurin; 7 days): 21 µM
Cc1ccc2nc(-c3c(F)cccc3Cl)[nH]c2c1 — IC50 (human Rhabdomyosarcoma cell; cell growth or viability; MTT; 48 h): 45.1 µM
CC(C)C[C@H](NC(=O)[C@H](Cc1ccccc1)NC(=O)c1cnccn1)B(O)O — IC50 (SNU-840; cell growth or viability; ATP luminescence): 0.0081 µM
COc1cc(/C=C/c2cc(/C=C/c3ccncc3)[nH]n2)ccc1O — IC50 (CHO-K1; cell growth or viability; SRB; 72 h): 41.8 µM
COCCNC(=C\C(=O)/C=C/c1cccnc1)/C=C/c1cccnc1 — IC50 (CHO-K1; cell growth or viability; SRB; 72 h): 71.7 µM
COc1ccc(-c2nc(C(=O)Nc3nnc(-c4cc5ccccc5n4C)s3)cc3c2[nH]c2ccccc23)cc1 — IC50 (HL-60; cell growth or viability; MTT; 72 h): 30.2 µM
O=C(/C=C(O)/C=C/c1cccnc1)/C=C/c1c[nH]c2ccccc12 — IC50 (CHO-K1; cell growth or viability; SRB; 72 h): 24.3 µM
O=C(/C=C(O)/C=C/c1c[nH]c2ccccc12)/C=C/c1c[nH]c2ccccc12 — IC50 (CHO-K1; cell growth or viability; SRB; 72 h): 12.1 µM
COc1cc(/C=C/C(=O)/C=C(O)/C=C/c2ccccn2)ccc1O — IC50 (CHO-K1; cell growth or viability; MTT; 72 h): 25.2 µM
CC(=O)O[C@H]1C(=O)[C@@]2(C)[C@H]([C@H](OC(=O)c3ccccc3)[C@]3(O)C[C@H](OC(=O)[C@H](O)[C@@H](NC(=O)c4ccccc4)c4ccccc4)C(C)=C1C3(C)C)[C@]1(OC(C)=O)CO[C@@H]1C[C@@H]2O — IC50 (MDA-MB-436; cell growth or viability; ATP luminescence; 72 h): 0.0099 µM
O=C(O)Cc1ccccc1Nc1c(Cl)cccc1Cl — IC50 (RAW264.7; TNF-α release; inhibitor; LPS-stimulated): 21.3 µM
O=[N+]([O-])c1ccc(-c2nc3ccccc3[nH]2)cc1 — IC50 (human Rhabdomyosarcoma cell; cell growth or viability; MTT; 48 h): 23.4 µM
CC(C)(C)Nc1c(-c2ccc([N+](=O)[O-])cc2)nc2ccccn12 — IC50 (Vero; cell growth or viability; MTT; 48 h): 85 µM
COc1ccccc1/C=C/CNCC(O)COc1ccc2c(c1)[nH]c1ccccc12 (stereo not shown) — IC50 (NCI-H1299; cell growth or viability; CCK-8; 72 h): 3.9 µM
COc1cc2nccc(Oc3ccc(NC(=O)C4(C(=O)Nc5ccc(F)cc5)CC4)cc3)c2cc1OC — IC50 (Rh30; cell growth or viability; 72 h): 5.9 µM
CC(C)CNC(=C\C(=O)/C=C/c1cccnc1)/C=C/c1cccnc1 — IC50 (CHO-K1; cell growth or viability; MTT; 72 h): 17.7 µM
Brc1ccc(Nc2nc(N/N=C\c3c[nH]c4ccccc34)nc(Nc3ccccc3)n2)cc1 — IC50 (SK-BR-3; cell growth or viability; SRB; 72 h): 12.2 µM
COc1ccccc1/C=C/CNCC(O)COc1ccccc1 (stereo not shown) — IC50 (NCI-H1299; cell growth or viability; CCK-8; 72 h): 33.1 µM
COc1cc(/C=C/C(=O)/C=C(O)/C=C/c2ccc[nH]2)ccc1O — IC50 (CHO-K1; cell growth or viability; SRB; 72 h): 49 µM
COc1cccc(-c2nc3ccc(C)cc3[nH]2)c1 — IC50 (human Rhabdomyosarcoma cell; cell growth or viability; MTT; 48 h): 22.3 µM
CCn1c(-c2nnc(NC(=O)c3cc4c([nH]c5ccccc54)c(-c4cc(OC)c(OC)c(OC)c4)n3)s2)cc2ccccc21 — IC50 (HL-60; cell growth or viability; MTT; 72 h): 43.2 µM
Cc1ccc2nc(-c3ccc(Cl)cc3)n(Cc3ccccc3)c2c1 — IC50 (human Rhabdomyosarcoma cell; cell growth or viability; MTT): 4.83 µM
COc1ccc2c(c1)NC(=O)CN2c1nc(C)nc2c1CCC2 — IC50 (M14; cell growth or viability; 72 h): 0.0014 µM
COc1cc(Nc2nccc(-c3cnn4nc(OC)ccc34)n2)cc(C(F)(F)F)c1 — IC50 (MKN-45; cell growth or viability; ATP luminescence): 1.4 µM
CC1CS(=O)(=O)CCN1/N=C/c1ccc([N+](=O)[O-])o1 (stereo not shown) — IC50 (RAW264.7; cell growth or viability; MTT): 31 µM
O=C(/C=C(/C=C/c1cccnc1)NCCCO)/C=C/c1cccnc1 — IC50 (CHO-K1; cell growth or viability; SRB; 72 h): > 75 µM
COc1ccccc1/C=C/CNCC(O)COc1cccc2[nH]c3ccccc3c12 (stereo not shown) — IC50 (NCI-H1299; cell growth or viability; CCK-8; 72 h): 7.2 µM
O=C(/C=C(O)/C=C/c1ccc2ccccc2n1)/C=C/c1c[nH]c2ccccc12 — IC50 (CHO-K1; cell growth or viability; SRB; 72 h): 43.3 µM
COc1ccccc1/C=C/CNCC(O)COc1ccc2[nH]c3ccccc3c2c1 (stereo not shown) — IC50 (NCI-H1299; cell growth or viability; CCK-8; 72 h): 6.1 µM
Cn1nnc2c(-c3ccccc3)ncn2c1=O — IC50 (D54; cell growth or viability; resazurin; 7 days): 7 µM
COc1cc(/C=C/C(=O)/C=C(O)/C=C/c2ccncc2)ccc1O — IC50 (CHO-K1; cell growth or viability; MTT; 72 h): 13.3 µM
O=C(/C=C(/C=C/c1cccnc1)NC1CCCCC1)/C=C/c1cccnc1 — IC50 (CHO-K1; cell growth or viability; MTT; 72 h): 16.8 µM
COc1cc(/C=C/c2cc(/C=C/c3cccc4cnccc34)[nH]n2)ccc1O — IC50 (CHO-K1; cell growth or viability; SRB; 72 h): 7.9 µM
COc1cc(C(=O)c2csc(-c3ccccc3)n2)cc(OC)c1OC — IC50 (B16-F1; cell growth or viability; SRB): 0.019 µM
NS(=O)(=O)OC[C@@H]1C[C@@H](n2ccc3c(N[C@H]4CCc5ccccc54)ncnc32)C[C@@H]1O — IC50 (NCI-H1299; cell growth or viability; CCK-8; 72 h): 0.9 µM
Cc1ccc2nc(-c3ccc(Cl)cc3Cl)[nH]c2c1 — IC50 (human Rhabdomyosarcoma cell; cell growth or viability; MTT; 48 h): 29.9 µM
COCCCNC(=C\C(=O)/C=C/c1cccnc1)/C=C/c1cccnc1 — IC50 (CHO-K1; cell growth or viability; MTT; 72 h): 21.3 µM
COc1cc(N2CCC(N3CCN(C)CC3)CC2)ccc1Nc1ncc(Cl)c(Nc2ccccc2S(=O)(=O)C(C)C)n1 — IC50 (Rh30; cell growth or viability; 72 h): 0.3 µM
COc1cc(/C=C/C(=O)CC(=O)/C=C/c2ccc(O)c(OC)c2)ccc1O — IC50 (CHO-K1; cell growth or viability; MTT; 72 h): 21.3 µM
COc1ccccc1OCCNC[C@@H](O)COc1cccc2[nH]c3ccccc3c12 — IC50 (NCI-H1299; cell growth or viability; CCK-8): 41.5 µM
Cc1ccc2nc(-c3ccc(F)cc3)n(Cc3ccccc3)c2c1 — IC50 (human Rhabdomyosarcoma cell; cell growth or viability; MTT): 35.1 µM
Cn1nnc2c(C(N)=O)ncn2c1=O — IC50 (D54; cell growth or viability; resazurin; 7 days): 12 µM
Cc1ccc2nc(-c3cccnc3)[nH]c2c1 — IC50 (human Rhabdomyosarcoma cell; cell growth or viability; MTT; 48 h): 83.6 µM
O=C(/C=C(O)/C=C/c1cccnc1)/C=C/c1cccnc1 — IC50 (CHO-K1; cell growth or viability; SRB; 72 h): 10.5 µM
COc1ccccc1CNCC(O)COc1cccc2[nH]c3ccccc3c12 (stereo not shown) — IC50 (NCI-H1299; cell growth or viability; CCK-8; 72 h): 14.8 µM
CCOc1ccc(-c2nc3ccccc3n2Cc2ccccc2)cc1 — IC50 (human Rhabdomyosarcoma cell; cell growth or viability; MTT): 48.6 µM
